The test system of assay [1] is Rattus norvegicus. As to the kind of experiment: Anti-inflammatory activity against reverse passive […] reaction-synovitis in rat at 50 mg/kg oral dose. The format is functional. A digest of the protocol: (§1)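 Lewis rats dosed orally with drug or placebo 1 h before iv bovine serum albumin in saline, then 0.54 mg rabbit anti-BSA antibody intraarticular in one knee, saline in the other, under light anesthesia. Second oral dose at 3 h; the dose used is the total given before and after induction.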

The target of assay [2] is T1, Cyclooxygenase (Rattus norvegicus, UniProt P35355+Q63921).
T1 sequence (P35355 whole entry): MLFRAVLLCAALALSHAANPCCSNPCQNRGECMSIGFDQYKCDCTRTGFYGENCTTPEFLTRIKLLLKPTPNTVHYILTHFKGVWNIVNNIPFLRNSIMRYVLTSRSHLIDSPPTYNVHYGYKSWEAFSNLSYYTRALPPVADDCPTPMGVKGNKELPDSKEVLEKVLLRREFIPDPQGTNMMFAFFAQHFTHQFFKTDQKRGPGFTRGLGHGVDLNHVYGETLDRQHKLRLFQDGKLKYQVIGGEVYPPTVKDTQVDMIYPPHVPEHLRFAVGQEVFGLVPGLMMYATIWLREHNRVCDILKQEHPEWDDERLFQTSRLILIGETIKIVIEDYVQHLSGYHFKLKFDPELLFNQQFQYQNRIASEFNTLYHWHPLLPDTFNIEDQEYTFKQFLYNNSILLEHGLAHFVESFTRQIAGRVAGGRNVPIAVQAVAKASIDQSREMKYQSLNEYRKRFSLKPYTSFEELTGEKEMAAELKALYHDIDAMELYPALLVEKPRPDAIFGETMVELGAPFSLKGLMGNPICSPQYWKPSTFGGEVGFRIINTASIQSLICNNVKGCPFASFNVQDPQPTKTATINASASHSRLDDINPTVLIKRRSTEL
T1 sequence (Q63921 whole entry): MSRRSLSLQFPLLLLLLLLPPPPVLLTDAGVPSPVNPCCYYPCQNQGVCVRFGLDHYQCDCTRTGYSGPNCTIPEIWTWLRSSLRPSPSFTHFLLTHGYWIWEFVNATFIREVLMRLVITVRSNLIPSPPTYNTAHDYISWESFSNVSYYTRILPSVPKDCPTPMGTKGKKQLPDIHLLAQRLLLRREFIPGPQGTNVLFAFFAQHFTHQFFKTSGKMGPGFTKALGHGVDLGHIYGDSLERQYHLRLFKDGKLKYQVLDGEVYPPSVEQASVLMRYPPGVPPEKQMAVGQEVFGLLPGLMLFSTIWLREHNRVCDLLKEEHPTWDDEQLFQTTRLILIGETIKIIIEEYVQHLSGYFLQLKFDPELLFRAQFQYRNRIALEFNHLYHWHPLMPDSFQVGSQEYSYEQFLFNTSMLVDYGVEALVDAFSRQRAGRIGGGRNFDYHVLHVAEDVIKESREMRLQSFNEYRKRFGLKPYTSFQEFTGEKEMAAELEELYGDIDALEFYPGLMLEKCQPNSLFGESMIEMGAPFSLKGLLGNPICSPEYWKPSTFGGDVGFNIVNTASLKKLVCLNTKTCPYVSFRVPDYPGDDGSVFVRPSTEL
The assay is described as follows: Inhibitory activity against Prostaglandin G/H synthase in an in vitro rat neutrophil assay. The format is protein assay.

Assay [3] can be described thus: Inhibition of guinea pig Phosphodiesterase. Further details: species or system Cavia porcellus.
In assay [4] the test system is Rattus norvegicus. As to the kind of experiment: Prophylactic anti-inflammatory activity in adjuvant arthritic rat at 9 mg/kg in noninjected 2 degree paw. The format is functional. A digest of the protocol:
(§2)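 Heat-killed Mycobacterium tuberculosis ground and homogenized in paraffin oil (6 mg/mL); 0.1 mL injected into left hind paw. Drug dosed 1 h before challenge, then daily for 21 consecutive days; controls received methylcellulose. Both hind paw volumes measured by plethysmograph immediately and on day 21; % inhibition of Δ paw volume.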

Assay [5] concerns Rattus norvegicus. As to the kind of experiment: Prophylactic anti-inflammatory activity in adjuvant arthritic rat at 3 mg/kg in noninjected 1 degree paw. The format is functional. A digest of the protocol:
as §2

Assay [6] relates to Rattus norvegicus. The assay is described as follows: Prophylactic oral administration in adjuvant arthritic rat model at 27 mg/kg in noninjected 2 degree paw. The class given is functional. Summed up:
as §2

The subject of assay [7] is Rattus norvegicus. As to the kind of experiment: Prophylactic anti-inflammatory activity in adjuvant arthritic rat at 27 mg/kg in noninjected 2 degree paw. The class given is functional. A digest of the protocol: as §2
The test system of assay [8] is Rattus norvegicus. As to the kind of experiment: Prophylactic anti-inflammatory activity in adjuvant arthritic rat at 3 mg/kg in noninjected 2 degree paw. The format is functional. A digest of the protocol:
as §2

A short description of assay [9]: Therapeutic oral administration in adjuvant arthritic rat model at 25 mg/kg in noninjected 2 degree paw. The class given is ADME, organism-based. Details: dose 25 mg/kg, route oral. Summed up: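 Adjuvant arthritis (heat-killed M. tuberculosis in paraffin oil, 6 mg/mL, 0.1 mL into left hind paw) left to develop 7 days before first oral dose; treatment continued 35 days. Controls given methylcellulose; hind paw volumes measured by plethysmograph as Δ paw volume; % inhibition.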

For assay [10], the system named is Rattus norvegicus. As to the kind of experiment: Anti-inflammatory activity against reverse passive […] reaction-synovitis in rat at 100 mg/kg oral dose. The format is functional. A digest of the protocol:
as §1

Assay [11] relates to Rattus norvegicus. The assay is described as follows: Prophylactic anti-inflammatory activity in adjuvant arthritic rat at 9 mg/kg in noninjected 1 degree paw. The class given is functional. A digest of the protocol:
as §2

Assay [12] has as its system Rattus norvegicus. As to the kind of experiment: Prophylactic anti-inflammatory activity in adjuvant arthritic rat at 27 mg/kg in noninjected 1 degree paw. The format is functional. Summed up: as §2

Several values for one entry are separate records, joined by “and”; a condition that tells them apart may be missing. Equal entries are not always repeated.

Usually inhibition in vivo stands for how much of the control response was suppressed. In assay [1], `CN1CN(C)c2nc3n(Cc4ccccc4)c(O)cc(=O)n3c2C1=O` returned an inhibition in vivo at 50 mg/kg of 0%.
Usually IC50 stands for the concentration that inhibits the measured activity by half. As a reminder, the ED50 is the dose that gives a 50% effect, or the effect in half of the subjects. Regarding `CC(C)=CCc1c(O)n(Cc2ccccc2)c2nc3c(n2c1=O)C(=O)N(C)CN3C`, the IC50 is 6 µM in assay [2]; 37 µM and 200 µM in assay [3]. For the same compound, the inhibition in vivo at 9 mg/kg was found to be 65% in assay [4] and 33% in assay [11]. The inhibition in vivo at 3 mg/kg in assay [5] came to 17%; in assay [8], 47%. Moreover, the ED50 in assay [6] worked out at 6.02 mg/kg; in [9] it was 15 mg/kg. The inhibition in vivo at 27 mg/kg in assay [7] was found to be 92%; in assay [12], 54%. The compound also displayed an inhibition in vivo at 100 mg/kg in [10] of 20%.

The values are drawn from ChEMBL document CHEMBL1124662, “Antiinflammatory activity of a series of substituted 2,3-dihydro-6-hydroxypyrimido[2,1-f]purine-4,8(1H,9H)-diones” (J Med Chem, 1989).
